This note sets out measurements from ChEMBL document CHEMBL1240379, “Combined ramR mutation and presence of a Tn1721-associated tet(A) variant in a clinical isolate of Salmonella enterica serovar Hadar resistant to tigecycline” (2010).

≈ marks a conversion by molar mass, not a printed value.

Assay [1] in a line: Antibacterial activity against Salmonella enterica serovar Hadar VA5649 by Etest method. The assay is classed as functional, Salmonella enterica subsp. enterica serovar Hadar.
Assay [2] is described as follows: Antibacterial activity against Salmonella enterica serovar Hadar VA5649 harboring wild type ramR-2313 gene by Etest method. The class given is functional, Salmonella enterica subsp. enterica serovar Hadar.
Assay [3] in a line: Antibacterial activity against Salmonella enterica serovar Hadar VA5649 harboring ramR-5649 mutant gene by Etest method. The class given is functional, Salmonella enterica subsp. enterica serovar Hadar.
A short description of assay [4]: Antibacterial activity against Salmonella enterica serovar Hadar VA5649 expressing ACYC177 plasmid by Etest method. The assay is classed as functional, Salmonella enterica subsp. enterica serovar Hadar.
For assay [5], the system named is Salmonella enterica. The assay is described as follows: Antibacterial activity against wild type Salmonella enterica TY2313 by Etest method. The assay is classed as functional.
The nature of assay [6]: Antibacterial activity against Salmonella enterica serovar Hadar VA5649 by both microdilution assay. The class given is functional, Salmonella enterica subsp. enterica serovar Hadar. The gist of the method:
(§1)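 Tigecycline MIC by broth microdilution using a commercial tigecycline panel with freshly prepared Mueller-Hinton II broth less than 12 h old. Susceptible, intermediate or resistant category assigned by EUCAST clinical breakpoints.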
A general note: Broth dilution looks for growth in wells or tubes with falling amounts of substance.

In assay [7] the test system is Escherichia coli. Nature of the assay: Antibacterial activity against Escherichia coli DH10B by broth microdilution assay. The class given is functional. Conditions: K-12 DH10B. An outline of the steps:
(§2)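 MIC by broth microdilution on a commercial ready-made drug panel, using freshly prepared Mueller-Hinton II broth (under 12 h old). MIC categories interpreted against EUCAST clinical breakpoints (susceptible, intermediate or resistant).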

Assay [8] deals with Escherichia coli. The assay is described as follows: Antibacterial activity against Escherichia coli DH10B harboring Tn1721-tet(A) carrying plasmid by broth microdilution assay. The class given is functional. Conditions: K-12 DH10B. The gist of the method:
as §1

Assay [9] has as its system Escherichia coli. The assay is described as follows: Antibacterial activity against Escherichia coli DH10B expressing SK2 plasmid by broth microdilution assay. The assay is classed as functional. Conditions: K-12 DH10B. An outline of the steps: as §2
Assay [10] relates to Escherichia coli. The assay is described as follows: Antibacterial activity against Escherichia coli DH10B expressing Tn1721-tet(A) carrying plasmid SK2 by broth microdilution assay. The assay is classed as functional. The settings on record: K-12 DH10B. An outline of the steps: as §1
Assay [11] concerns Salmonella enterica. The assay is described as follows: Antibacterial activity against wild type Salmonella enterica TY2313 by broth microdilution assay. The class given is functional. The gist of the method: as §2
A short description of assay [12]: Antibacterial activity against Salmonella enterica serovar Hadar VA5649 harboring wild type ramR-2313 gene by both microdilution assay. The class given is functional, Salmonella enterica subsp. enterica serovar Hadar. The gist of the method:
as §1

Assay [13] can be described thus: Antibacterial activity against Salmonella enterica serovar Hadar VA5649 harboring ramR-5649 mutant gene by both microdilution assay. The assay is classed as functional, Salmonella enterica subsp. enterica serovar Hadar. The gist of the method:
as §1

Assay [14] is described as follows: Antibacterial activity against Salmonella enterica serovar Hadar VA5649 expressing ACYC177 plasmid by both microdilution assay. The assay is classed as functional, Salmonella enterica subsp. enterica serovar Hadar. The gist of the method: as §1
Assay [15] deals with Escherichia coli. Nature of the assay: Antibacterial activity against Escherichia coli DH10B by Etest method. Conditions: K-12 DH10B. The class given is functional.
Assay [16] has as its system Escherichia coli. The assay is described as follows: Antibacterial activity against Escherichia coli DH10B harboring Tn1721-tet(A) carrying plasmid by Etest method. The assay is classed as functional. The settings on record: K-12 DH10B.
The test system of assay [17] is Escherichia coli. The assay is described as follows: Antibacterial activity against Escherichia coli DH10B expressing SK2 plasmid by Etest method. The class given is functional. Conditions: K-12 DH10B.
For assay [18], the system named is Escherichia coli. Nature of the assay: Antibacterial activity against Escherichia coli DH10B expressing Tn1721-tet(A) carrying plasmid SK2 by Etest method. The assay is classed as functional. The settings on record: K-12 DH10B.

As a reminder, the MIC is the lowest concentration that inhibits growth of the organism. A higher MIC goes with a less susceptible organism. As for `O=C(O)c1cn(C2CC2)c2cc(N3CCNCC3)c(F)cc2c1=O` [CIPROFLOXACIN], the minimal inhibitory concentration (MIC) in assay [1] was determined as 1 µg/mL (≈ 3.02 µM); in [2], 0.25 µg/mL (≈ 0.754 µM); in assay [3], 1 µg/mL (≈ 3.02 µM); in [4], 1 µg/mL (≈ 3.02 µM).

Consider `O=C(N[C@H](CO)[C@H](O)c1ccc([N+](=O)[O-])cc1)C(Cl)Cl` [CHLORAMPHENICOL], for which the minimum inhibitory concentration (MIC) in [1] was 8 µg/mL (≈ 24.8 µM); in [5], 2 µg/mL (≈ 6.19 µM); in [2] it was 2 µg/mL (≈ 6.19 µM); in [3] it was 8 µg/mL (≈ 24.8 µM); in assay [4], 8 µg/mL (≈ 24.8 µM).

In the case of `CN(C)c1cc(NC(=O)CNC(C)(C)C)c(O)c2c1C[C@H]1C[C@H]3[C@H](N(C)C)C(O)=C(C(N)=O)C(=O)[C@@]3(O)C(O)=C1C2=O` [TIGECYCLINE], the minimal inhibitory concentration (MIC) in assay [6] stood at 16 µg/mL (≈ 27.3 µM); in assay [7], 0.065 µg/mL (≈ 0.111 µM); in assay [8], 0.25 µg/mL (≈ 0.427 µM); in assay [9], 0.065 µg/mL (≈ 0.111 µM); in assay [10], 0.25 µg/mL (≈ 0.427 µM); in [11] it was 0.25 µg/mL (≈ 0.427 µM). The minimum inhibitory concentration (MIC) is 2 µg/mL (≈ 3.41 µM) in assay [12], 16 µg/mL (≈ 27.3 µM) in [13] and 16 µg/mL (≈ 27.3 µM) in assay [14].

`CN(C)c1ccc(O)c2c1C[C@H]1C[C@H]3[C@H](N(C)C)C(O)=C(C(N)=O)C(=O)[C@@]3(O)C(O)=C1C2=O` [MINOCYCLINE]: the minimum inhibitory concentration (MIC) worked out at 32 µg/mL (≈ 69.9 µM) in [1]; 0.75 µg/mL (≈ 1.64 µM) in assay [15]; 8 µg/mL (≈ 17.5 µM) in assay [16]; 0.75 µg/mL (≈ 1.64 µM) in [17]; 8 µg/mL (≈ 17.5 µM) in assay [18].
